Experiment [1] addresses Cyclin-dependent kinase 2/cyclin E (Homo sapiens, UniProt P24941). The experiment in a line: Inhibitory concentration against Cyclin-dependent kinase 2-cyclin E. It is filed as protein-complex assay.
Experiment [2] has as its target Cyclin-dependent kinase 4/cyclin D1 (Homo sapiens, UniProt P11802). The experiment in a line: Inhibitory concentration against Cyclin-dependent kinase 4-cyclin D1. It is filed as protein-complex assay. The procedure, abridged: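 CDK4/cyclin D1 came from extracts of insect cells dually infected with baculovirus vectors. Reactions were started with 4 units of enzyme, run 15 min at room temperature, and stopped with EDTA. Product was captured on GSH-Sepharose and counted by scintillation.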

Another experiment concerns HCT-116. The experiment in a line: Inhibition of HCT116 colon carcinoma cell proliferation. To be noted: Homo sapiens. The format is functional, cell-based. The essentials: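 SRB colorimetric growth assay. Exponentially growing cells were seeded so they would undergo 3-5 doublings before reaching 85% confluence. Graded compound concentrations were added 18 h later, and cells were incubated 5 days at 37 °C in 5% CO2. Cells were fixed with cold TCA for 1 h at 4 °C, stained with 0.4% SRB in 1% acetic acid, solubilized in 10 mM Tris base, and OD read at 570 nm.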

56 compounds from ChEMBL document CHEMBL1136010, “Synthesis and evaluation of indenopyrazoles as cyclin-dependent kinase inhibitors. 3. Structure activity relationships at C3(1,2)” (J Med Chem, 2002) can be followed below.

Chain of Cyclin-dependent kinase 4/cyclin D1 (P11802 whole entry): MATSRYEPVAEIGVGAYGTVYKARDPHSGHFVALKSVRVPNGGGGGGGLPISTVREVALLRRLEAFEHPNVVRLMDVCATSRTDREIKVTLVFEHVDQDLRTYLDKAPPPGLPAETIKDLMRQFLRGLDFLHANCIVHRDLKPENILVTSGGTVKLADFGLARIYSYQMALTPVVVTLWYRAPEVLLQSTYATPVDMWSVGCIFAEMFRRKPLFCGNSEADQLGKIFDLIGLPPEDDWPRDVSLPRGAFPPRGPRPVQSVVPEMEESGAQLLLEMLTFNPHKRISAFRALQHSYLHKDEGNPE
Chain of Cyclin-dependent kinase 4/cyclin D1 (P24385 whole entry, further chain): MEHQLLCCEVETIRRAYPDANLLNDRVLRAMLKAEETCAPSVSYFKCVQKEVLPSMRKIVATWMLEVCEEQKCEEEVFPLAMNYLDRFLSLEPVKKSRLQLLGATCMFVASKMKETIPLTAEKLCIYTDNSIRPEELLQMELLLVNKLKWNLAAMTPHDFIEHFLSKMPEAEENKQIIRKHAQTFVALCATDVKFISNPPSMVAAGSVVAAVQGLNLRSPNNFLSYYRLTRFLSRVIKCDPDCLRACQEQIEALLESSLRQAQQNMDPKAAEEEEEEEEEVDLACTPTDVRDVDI

As for `CCOc1ccc(-c2[nH]nc3c2C(=O)c2c(NC(C)=O)cccc2-3)cc1`, the IC50 was greater than 400 nM in experiment [1] and greater than 580 nM in experiment [2].

For `CC(=O)Nc1cccc2c1C(=O)c1c-2n[nH]c1C`, the concentration for half-maximal inhibition (IC50) in experiment [1] was 11000 nM; in experiment [2] it was greater than 4200 nM.

As to `CC(=O)Nc1cccc2c1C(=O)c1c(-c3ccc(C)cc3)n[nH]c1-2`, the concentration for half-maximal inhibition (IC50) in experiment [1] was determined as 160 nM; in experiment [2], 490 nM.

As to `NC(=O)C1CCN(CC(=O)Nc2cccc3c2C(=O)c2c-3n[nH]c2C2CC2)CC1`, the IC50 was 26 nM in experiment [1], 120 nM in the experiment with HCT-116 and greater than 99 nM in experiment [2].

Turning to `Cc1ccc(-c2[nH]nc3c2C(=O)c2c(NC(N)=O)cccc2-3)s1`, the values for the concentration for half-maximal inhibition (IC50) (in experiment [1]; in the experiment on HCT-116; in experiment [2]) were 13 nM, 29 nM and 53 nM, respectively.

`CC(=O)Nc1cccc2c1C(=O)c1c-2n[nH]c1-c1cccs1`: the figures for the IC50 in experiment [1] and in experiment [2] were 180 nM and 4500 nM, respectively.

Turning to `CC(=O)Nc1cccc2c1C(=O)c1c-2n[nH]c1-c1ccc(N2CCCCC2)cc1`, the IC50 in experiment [1] amounted to 900 nM; in experiment [2], 680 nM.

For the compound `CC(=O)Nc1cccc2c1C(=O)c1c-2n[nH]c1C1CCCCC1`, the IC50 is 1100 nM in experiment [1] and greater than 3200 nM in experiment [2].

For the compound `COc1ccc(-c2[nH]nc3c2C(=O)c2c(NC(=O)CN4CCC(CN)CC4)cccc2-3)cc1`, the IC50 in experiment [1] stood at 14 nM; in experiment [2], 13 nM.

Turning to `CC(=O)Nc1cccc2c1C(=O)c1c-2n[nH]c1C1CC1`, the IC50 was 480 nM in experiment [1] and greater than 3700 nM in experiment [2].

On to `CN1CCN(CC(=O)Nc2cccc3c2C(=O)c2c-3n[nH]c2-c2ccc(N3CCOCC3)cc2)CC1`, for which the IC50 came to 42 nM in experiment [1] and 190 nM in experiment [2].

As to `NC(=O)C1CCN(CC(=O)Nc2cccc3c2C(=O)c2c-3n[nH]c2C2CCCCC2)CC1`, the half-inhibitory concentration (IC50) in experiment [1] is 36 nM; in experiment [2], greater than 570 nM.

For `CC(=O)Nc1cccc2c1C(=O)c1c-2n[nH]c1-c1ccc(N(C)C)cc1`, the figures for the half-inhibitory concentration (IC50) in experiment [1] and in experiment [2] were 320 nM and 310 nM, respectively.

With `CC(=O)Nc1cccc2c1C(=O)c1c-2n[nH]c1-c1sccc1C`, the IC50 in experiment [1] is 260 nM; in experiment [2], greater than 3100 nM.

The compound `NCC1CCN(CC(=O)Nc2cccc3c2C(=O)c2c-3n[nH]c2C2CCCCC2)CC1` registered an IC50 in experiment [2] of 360 nM.

On to `CN(C)c1ccc(-c2[nH]nc3c2C(=O)c2c(NC(=O)CN4CCOCC4)cccc2-3)cc1`, for which the IC50 in experiment [1] worked out at 36 nM; in experiment [2], 110 nM.

Take `CC(=O)Nc1cccc2c1C(=O)c1c(-c3ccco3)n[nH]c1-2`: the IC50 is greater than 1700 nM in experiment [1] and greater than 3500 nM in experiment [2].

For the compound `NC(=O)Nc1cccc2c1C(=O)c1c-2n[nH]c1-c1ccsc1`, the IC50 in experiment [1] stood at 9 nM; in the experiment with HCT-116, 360 nM; in experiment [2] it was 67 nM.

Regarding `CCCc1ccc(-c2[nH]nc3c2C(=O)c2c(NC(C)=O)cccc2-3)cc1`, the IC50 came out at 490 nM in experiment [1] and 1900 nM in experiment [2].

Consider `CC(=O)Nc1cccc2c1C(=O)c1c-2n[nH]c1-c1cc(Cl)sc1Cl`, for which the IC50 in experiment [1] and in experiment [2] was greater than 2600 nM each time.

As for `CSc1ccc(-c2[nH]nc3c2C(=O)c2c(NC(C)=O)cccc2-3)cc1`, the concentration for half-maximal inhibition (IC50) in experiment [1] is 120 nM; in experiment [2], 340 nM.

`CCOC(=O)c1ccc(-c2[nH]nc3c2C(=O)c2c(NC(N)=O)cccc2-3)s1`: the IC50 was found to be 130 nM in experiment [1] and 300 nM in experiment [2].

As for `NC(=O)Nc1cccc2c1C(=O)c1c-2n[nH]c1C1CC1`, the half-maximal inhibitory concentration (IC50) was 140 nM in experiment [1] and 1400 nM in experiment [2].

As to `NC(=O)Nc1cccc2c1C(=O)c1c-2n[nH]c1C1CCCCC1`, the values for the IC50 in experiment [1] and in experiment [2] were 140 nM and greater than 810 nM, respectively.

For `CCCCc1[nH]nc2c1C(=O)c1c(NC(C)=O)cccc1-2`, the concentration for half-maximal inhibition (IC50) in experiment [1] and in experiment [2] was greater than 3500 nM in each case.

Regarding `CN(C)c1ccc(-c2[nH]nc3c2C(=O)c2c(NC(=O)CN4CCC(CN)CC4)cccc2-3)cc1`, the figures for the concentration for half-maximal inhibition (IC50) (in experiment [1]; in the experiment with HCT-116; in experiment [2]) were 15 nM, 74 nM and 7 nM, respectively.

As to `CCc1ccc(-c2[nH]nc3c2C(=O)c2c(NC(C)=O)cccc2-3)cc1`, the half-inhibitory concentration (IC50) stood at 280 nM in experiment [1] and 640 nM in experiment [2].

For `CC(=O)Nc1cccc2c1C(=O)c1c-2n[nH]c1CC(C)C`, the IC50 in experiment [1] and in experiment [2] was greater than 3500 nM in each case.

For the compound `Cn1ccc(-c2[nH]nc3c2C(=O)c2c(NC(N)=O)cccc2-3)c1`, the IC50 in experiment [1] came to 26 nM; in the experiment with HCT-116 it was 64 nM; in experiment [2], 130 nM.

Take `CC(=O)Nc1cccc2c1C(=O)c1c-2n[nH]c1-c1cccnc1`: the IC50 in experiment [1] is 770 nM; in experiment [2] it was greater than 1600 nM.

Turning to `CCc1[nH]nc2c1C(=O)c1c(NC(=O)CN3CCC(C(N)=O)CC3)cccc1-2`, the IC50 in experiment [1] is greater than 130 nM; in experiment [2] it was greater than 2600 nM.

Turning to `CCc1[nH]nc2c1C(=O)c1c(NC(N)=O)cccc1-2`, the 50% inhibitory concentration (IC50) in experiment [1] was 290 nM; in experiment [2], greater than 2000 nM.

For the compound `CC(=O)Nc1cccc2c1C(=O)c1c(-c3ccccc3)n[nH]c1-2`, the half-inhibitory concentration (IC50) in experiment [1] came out at 240 nM; in experiment [2], 840 nM.

As to `CCCCc1ccc(-c2[nH]nc3c2C(=O)c2c(NC(C)=O)cccc2-3)cc1`, the IC50 in experiment [1] was greater than 560 nM; in experiment [2], greater than 2800 nM.

For the compound `CC(C)c1[nH]nc2c1C(=O)c1c(NC(N)=O)cccc1-2`, the half-inhibitory concentration (IC50) is 84 nM in experiment [1] and greater than 1900 nM in experiment [2].

Regarding `Cc1cc(-c2[nH]nc3c2C(=O)c2c(NC(N)=O)cccc2-3)c(C)s1`, the IC50 in experiment [1] was 61 nM; in experiment [2] it was greater than 1500 nM.

As for `O=C(CN1CCC(O)CC1)Nc1cccc2c1C(=O)c1c-2n[nH]c1-c1ccc(N2CCOCC2)cc1`, the IC50 in experiment [1] is 85 nM; in experiment [2], 110 nM.

Consider `CC(=O)Nc1cccc2c1C(=O)c1c-2n[nH]c1C(C)C`, for which the IC50 is 840 nM in experiment [1] and greater than 3700 nM in experiment [2].

With `CC(=O)Nc1cccc2c1C(=O)c1c-2n[nH]c1-c1ccc(Oc2ccccc2)cc1`, the IC50 in experiment [1] and in experiment [2] was greater than 2500 nM in each case.

In the case of `CC(=O)Nc1cccc2c1C(=O)c1c-2n[nH]c1-c1ccncc1`, the IC50 worked out at 76 nM in experiment [1] and 1300 nM in experiment [2].

On to `CC(C)c1[nH]nc2c1C(=O)c1c(NC(=O)CN3CCC(CN)CC3)cccc1-2`, for which the IC50 in experiment [1] turned out to be 48 nM; in experiment [2], 340 nM.

For the compound `NCC1CCN(CC(=O)Nc2cccc3c2C(=O)c2c-3n[nH]c2-c2ccc(N3CCOCC3)cc2)CC1`, the IC50 in experiment [1] was 26 nM; with HCT-116, 110 nM; in experiment [2], 18 nM.

Take `CC(=O)Nc1cccc2c1C(=O)c1c-2n[nH]c1-c1ccc(O)cc1`: the results for the IC50 in experiment [1] and in experiment [2] were 530 nM and 2300 nM, respectively.

Regarding `NCC1CCN(CC(=O)Nc2cccc3c2C(=O)c2c-3n[nH]c2C2CC2)CC1`, the IC50 in experiment [1] came to 55 nM; in experiment [2], 430 nM.

Turning to `CCc1[nH]nc2c1C(=O)c1c(NC(C)=O)cccc1-2`, the results for the IC50 in experiment [1] and in experiment [2] were 1500 nM and greater than 3900 nM, respectively.

As to `NC(=O)Nc1cccc2c1C(=O)c1c-2n[nH]c1-c1cccs1`, the values for the IC50 (in experiment [1]; with HCT-116; in experiment [2]) were 11 nM, 41 nM and 150 nM, respectively.

Consider `CC(C)c1n[nH]c2c1C(=O)c1c(NC(=O)CN3CCC(C(N)=O)CC3)cccc1-2`, for which the values for the half-maximal inhibitory concentration (IC50) (in experiment [1]; with HCT-116; in experiment [2]) were 21 nM, 290 nM and greater than 1300 nM, respectively.

On to `CCc1[nH]nc2c1C(=O)c1c(NC(=O)CN3CCC(CN)CC3)cccc1-2`, for which the half-maximal inhibitory concentration (IC50) in experiment [1] is 240 nM; in experiment [2] it was 1300 nM.

For the compound `NC(=O)Nc1cccc2c1C(=O)c1c-2n[nH]c1-c1ccco1`, the IC50 in experiment [1] worked out at 86 nM; in experiment [2], 840 nM.

On to `CC(=O)Nc1cccc2c1C(=O)c1c-2n[nH]c1-c1ccc(N2CCOCC2)cc1`, for which the values for the half-maximal inhibitory concentration (IC50) in experiment [1] and in experiment [2] were 370 nM and 860 nM, respectively.

Turning to `CCCc1[nH]nc2c1C(=O)c1c(NC(C)=O)cccc1-2`, the IC50 in experiment [1] and in experiment [2] was greater than 3700 nM each time.

Regarding `Cc1ccsc1-c1[nH]nc2c1C(=O)c1c(NC(N)=O)cccc1-2`, the results for the concentration for half-maximal inhibition (IC50) (in experiment [1]; with HCT-116; in experiment [2]) were 17 nM, 140 nM and 350 nM, respectively.

Turning to `O=C(CN1CCOCC1)Nc1cccc2c1C(=O)c1c-2n[nH]c1-c1ccc(N2CCOCC2)cc1`, the half-maximal inhibitory concentration (IC50) worked out at 37 nM in experiment [1] and 120 nM in experiment [2].

`CN(C)c1ccc(-c2[nH]nc3c2C(=O)c2c(NC(=O)CN4CCC(O)CC4)cccc2-3)cc1`: the concentration for half-maximal inhibition (IC50) worked out at 33 nM in experiment [1] and 50 nM in experiment [2].

`CN1CCN(CC(=O)Nc2cccc3c2C(=O)c2c-3n[nH]c2-c2ccc(N(C)C)cc2)CC1`: the results for the IC50 in experiment [1] and in experiment [2] were 29 nM and 55 nM, respectively.

Take `CC(=O)Nc1cccc2c1C(=O)c1c-2n[nH]c1C(C)(C)C`: the values for the concentration for half-maximal inhibition (IC50) in experiment [1] and in experiment [2] were 980 nM and greater than 3500 nM, respectively.

A word on the IC50: it is the concentration that inhibits the measured activity by half. High values mean weaker potency, low ones greater potency.
